SMARCA2 act – activators of SMARCA2 function; activation, % at 9.1 µM; actives 1% (n = 370,000); MG213 cells, MMTV-luciferase reporter, dexamethasone, overnight; in the data active = activation above about 7.8%
MC4R antag cAMP – human MC4R antagonism in cAMP assay; P32245; MC4R-expressing cells, MTII-stimulated cAMP, LANCE TR-FRET; inhibition, % at 6.5 µM; actives 0.48% (n = 360,000);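 active = inhibition above its plate's cutoff, the mean of tested wells on that plate plus 3 SD, cut at about 29% in these data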
Target sequence (P32245 whole entry, looked up): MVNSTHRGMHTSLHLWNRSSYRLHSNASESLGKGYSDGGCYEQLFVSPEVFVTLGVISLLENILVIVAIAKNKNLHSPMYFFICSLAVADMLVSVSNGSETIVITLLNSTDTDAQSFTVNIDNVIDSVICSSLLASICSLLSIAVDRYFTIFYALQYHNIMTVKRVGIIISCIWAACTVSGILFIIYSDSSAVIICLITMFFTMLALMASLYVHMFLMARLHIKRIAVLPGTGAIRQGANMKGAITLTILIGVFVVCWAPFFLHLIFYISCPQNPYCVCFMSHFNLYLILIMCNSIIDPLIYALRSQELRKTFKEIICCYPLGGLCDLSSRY
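System: U2OS-MC4R stable cell line; Technique: Eu-cAMP/anti-cAMP TR-FRET, emission 671 nm; Repeats: single well per compound; Also added: Melanotan II; Dosing: one concentration, 6.5 µM nominal; Schedule: 30-min compound, 1-h challenge, 1-h detection, room temperature.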
MC4R barr agon – activates human MC4R beta-arrestin recruitment; U2OS MC4R beta-arrestin complementation, luminescence; percent of melanotan II response, DMSO zero; activation, % at 8.9 µM; actives 0.98% (n = 360,000); AID 540308;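 active = activation above a per-plate cutoff, the mean activation of sample wells on that plate plus 3 SD, cut at about 8% in these data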
CFTR F508del cor – correctors of CFTR F508del function in bronchial epithelial cells. actives 0.36% (n = 350,000). AID 720511. CFBE cells, YFP halide quenching; stimulated with forskolin plus potentiator P3; % fluorescence drop versus neutral controls. activity (quench increase), % at 7.58 µM;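 active = mean added fluorescence quench of at least 8% versus neutral control, with both replicates also reaching 8%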;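 also: cells transiently co-express mutant CFTR-F508del with the halide-sensitive YFP; corrector assay measuring rescue of mutant channel to the surface after 24 h compound exposure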
cAMP nonselect – nonselective cAMP signaling inhibitor, MC4R antagonist counter-screen; shares compounds with MC4R antag cAMP; parental U2OS, forskolin cAMP, LANCE TR-FRET; inhibition, % at 6.5 µM; actives 26% (n = 1,600); AID 602193;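 active = mean inhibition over triplicates above the low-control well mean plus 3 SD, set per campaign, cut at about 13% in these data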;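 also: signal is single emission at 671 nm which falls as cellular cAMP rises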
MC4R cAMP antag – human MC4R cAMP antagonism confirmation. actives 27% (n = 1,600). inhibition, % at 6.5 µM. MC4R-expressing cells, MTII-stimulated cAMP, TR-FRET. shares compounds with MC4R antag cAMP. AID 602195; in the data active = inhibition above about 29%
Large screens that a line does not name were inactive (follow-up assays come after a bar, where shown). An excerpt weighted towards active compounds, which were near 2.1% of everything screened.

COC(=O)CNC(c1ccccc1)c1cc(Br)ccc1NC(=O)CCN1CCOCC1 (configuration not stated)	MC4R antag cAMP 28.9 | cAMP nonselect inactive | MC4R cAMP antag inactive
Cc1cc(NC(=O)COc2ccc3ccccc3c2Br)no1	MC4R antag cAMP 46.4 | cAMP nonselect 20.2 | MC4R cAMP antag 35.0
CO[C@H]1CN(C)C(=O)c2ccc(NC(=O)C3CC3)cc2OC[C@H](C)N(C(=O)CN2CCOCC2)C[C@H]1C	none (no result: SMARCA2 act, MC4R antag cAMP, MC4R barr agon)
Cc1noc(C)c1NC(=O)Nc1ccc2c(c1)C(=O)N([C@H](C)CO)C[C@H](C)[C@H](CN(C)C(=O)Nc1ccccc1)OCCCC[C@@H](C)O2	none (no result: SMARCA2 act, MC4R antag cAMP, MC4R barr agon)
O=S(=O)(NC[C@@H]1CC[C@@H]2[C@@H](CN2Cc2cccc(-c3ccccn3)c2)O1)c1ccccc1	none (no result: SMARCA2 act, MC4R antag cAMP, MC4R barr agon)
CO[C@H]1CN(C)C(=O)c2ccc(NC(C)=O)cc2OC[C@H](C)N(CCC(F)(F)F)C[C@@H]1C	none (no result: SMARCA2 act, MC4R antag cAMP, MC4R barr agon)
C[C@H]1C(=O)[C@]23C[C@H]1CC[C@H]2[C@]1(C)[C@@H](O)CC[C@@](C)(C(=O)O)[C@H]1C[C@@H]3O	none (no result: MC4R antag cAMP, MC4R barr agon, CFTR F508del cor)
O=C(N/N=C/c1ccccn1)c1ccncc1	none (no result: CFTR F508del cor)
C[C@@H]1CCCCO[C@H](CN(C)S(=O)(=O)c2ccccc2)[C@H](C)CN([C@@H](C)CO)C(=O)c2cc(NC(=O)NC3CCCCC3)ccc2O1	none (no result: SMARCA2 act, MC4R antag cAMP, MC4R barr agon)
O=C(c1cccc(OCc2ccccc2)c1)N1CCOCC1	none (no result: SMARCA2 act)
COC(=O)c1ccc(COC(=O)CNS(=O)(=O)c2ccc(C)cc2)cc1	MC4R antag cAMP 40 | cAMP nonselect 19 | MC4R cAMP antag inactive
CN(C(=O)COC(=O)c1nc(Cl)c(Cl)c(Cl)c1Cl)C1CCS(=O)(=O)C1 (configuration not stated)	MC4R antag cAMP 43.2 | cAMP nonselect 14.8 | MC4R cAMP antag 37.7
CCN(CC)CCCNC(=O)CCC(=O)Nc1ccc2nc(N3CCC(C)CC3)cc(C)c2c1	MC4R antag cAMP 37 | cAMP nonselect inactive | MC4R cAMP antag inactive
CC(C)C#Cc1cnc2c(c1)C(=O)N([C@H](C)CO)C[C@H](C)[C@H](CN(C)C(=O)Nc1ccccc1)O2	none (no result: SMARCA2 act, MC4R antag cAMP, MC4R barr agon)
COC(=O)c1ccc(N2NC(=O)/C(=C/c3cc(OC)c(OC)c(OC)c3)C2=O)cc1	MC4R antag cAMP 36.4 | cAMP nonselect inactive | MC4R cAMP antag inactive
COc1cccc(OC)c1C(=O)NC(=O)Nc1c(C)cccc1C	MC4R antag cAMP 29 | cAMP nonselect inactive | MC4R cAMP antag inactive
CN(C)C(=O)C[C@@H]1CC[C@H]2[C@@H](COC[C@H](O)CN2Cc2nccs2)O1	none (no result: SMARCA2 act, MC4R antag cAMP, MC4R barr agon)
CC(C)CN(C(=O)COC(=O)c1cnc(Cl)c(Cl)c1)c1c(N)n(Cc2ccccc2)c(=O)[nH]c1=O	MC4R antag cAMP 47 | cAMP nonselect inactive | MC4R cAMP antag 51
CCOc1ccccc1N(C(=O)c1snc(C(N)=O)c1N)C(C(=O)NCc1ccccc1)c1ccc(O)cc1 (configuration not stated)	MC4R antag cAMP 30.5 | cAMP nonselect inactive | MC4R cAMP antag inactive
Cc1cccc(NC(=O)NCC2CC2)c1	MC4R antag cAMP 30.0 | cAMP nonselect inactive | MC4R cAMP antag inactive
CS(=O)(=O)c1ccc(Cl)c(NC(=O)CSc2nc3ccccc3c(=O)n2CCCN2CCOCC2)c1	MC4R antag cAMP 31 | cAMP nonselect inactive | MC4R cAMP antag inactive
COc1cc2c(cc1NC(=O)CN1C(=O)NC3(CCc4ccccc43)C1=O)oc1ccccc12 (configuration not stated)	MC4R antag cAMP 44 (no result: CFTR F508del cor) | cAMP nonselect inactive | MC4R cAMP antag inactive
Cc1cc(SCC(=O)N/N=C/c2ccco2)nc2ccccc12	MC4R antag cAMP 29.1 | cAMP nonselect inactive | MC4R cAMP antag inactive
CO[C@H]1CN(C)C(=O)c2cc(NS(C)(=O)=O)ccc2OC[C@@H](C)N(C(=O)c2ccc3c(c2)OCO3)C[C@@H]1C	none (no result: SMARCA2 act, MC4R antag cAMP, MC4R barr agon)
C[C@H]1C[C@H]2[C@@H]3CCC4=CC(=O)C=C[C@]4(C)[C@@]3(Cl)[C@@H](O)C[C@]2(C)[C@@]1(O)C(=O)CO	none
CC1CCCCN1S(=O)(=O)c1cnc(Cl)c(Br)c1 (configuration not stated)	MC4R antag cAMP 33.3 | cAMP nonselect inactive | MC4R cAMP antag inactive
C=C(C)CN(CC)C(=O)CCc1nnc(CCCc2ccccc2)o1	MC4R antag cAMP 30.6 | cAMP nonselect inactive | MC4R cAMP antag inactive
C[C@@H](NC(=O)C[C@@H]1CC[C@@H]2[C@H](COC[C@H](O)CN2C(=O)Nc2cccc(F)c2)O1)c1ccccc1	none (no result: SMARCA2 act, MC4R antag cAMP, MC4R barr agon)
N#Cc1cccc(NC(=O)c2nc(-c3ccccc3)n(-c3ccccc3)n2)c1	none (no result: CFTR F508del cor)
COc1ccc(N2CCN(C(=O)Nc3ccccc3Cl)CC2)cc1	MC4R antag cAMP 36.8 | cAMP nonselect inactive | MC4R cAMP antag inactive
CO[C@@H]1CN(C)C(=O)c2ccc(NC(=O)Nc3c(C)noc3C)cc2OC[C@@H](C)N(C)C[C@H]1C	none (no result: SMARCA2 act, MC4R antag cAMP, MC4R barr agon)
O=C(COC(=O)c1cnc(Cl)c(Cl)c1)NCc1cccs1	MC4R antag cAMP 36 | cAMP nonselect 22 | MC4R cAMP antag 35
O=C(CSc1nnnn1-c1ccccc1)Nc1nsc(-c2ccccc2)n1	none (no result: CFTR F508del cor)
Cc1ccc(S(=O)(=O)N2CCC[C@H]2C(=O)OCC(=O)N2CCc3ccccc32)cc1	MC4R antag cAMP 31 | cAMP nonselect inactive | MC4R cAMP antag inactive
CC1CCN(S(=O)(=O)c2cnc(Cl)c(Br)c2)CC1	MC4R antag cAMP 40.9 (no result: CFTR F508del cor) | cAMP nonselect 15.2 | MC4R cAMP antag 41.0
CCCNC(=O)Nc1ccc2c(c1)C(=O)N(C)C[C@@H](OC)[C@@H](C)CN(CCC)[C@@H](C)CO2	none (no result: SMARCA2 act, MC4R antag cAMP, MC4R barr agon)
N#CC(C#N)=C1C=CC=CN1/C(=C\c1ccco1)C(=O)c1ccc(-c2ccccc2)cc1	MC4R antag cAMP 31 (no result: CFTR F508del cor) | cAMP nonselect inactive | MC4R cAMP antag inactive
Cc1noc(C)c1S(=O)(=O)Nc1ccc2c(c1)C(=O)N([C@H](C)CO)C[C@H](C)[C@H](CN(C)S(=O)(=O)c1cccs1)OCCCC[C@H](C)O2	none (no result: SMARCA2 act, MC4R antag cAMP, MC4R barr agon)
Cc1ccc(C)c(-c2cc(C(=O)Nc3cccc(C(=O)O)c3)c3ccccc3n2)c1	MC4R antag cAMP 35 | cAMP nonselect inactive | MC4R cAMP antag inactive
CC(C)C#Cc1ccc2c(c1)O[C@@H](CN(C)C(=O)c1ccccn1)[C@H](C)CN([C@H](C)CO)S2(=O)=O	none (no result: SMARCA2 act, MC4R antag cAMP, MC4R barr agon)
Cc1cc(C)n(-c2nnc(NC34CC5CC(CC(C5)C3)C4)nn2)n1	MC4R antag cAMP 29 (no result: CFTR F508del cor) | cAMP nonselect inactive | MC4R cAMP antag inactive
CC(=O)c1c(C)nc(-c2ccc(Cl)cc2)nc1N=CN(C)C	none (no result: CFTR F508del cor)
S=c1[nH]nc(C(c2ccccc2)C2CCCCC2)o1 (configuration not stated)	MC4R antag cAMP 30 | cAMP nonselect inactive | MC4R cAMP antag inactive
CCCCn1c(=O)[nH]c(=O)c2c1nc(-c1ccc(C#N)cc1)n2C1CCCC1	MC4R antag cAMP 29 (no result: CFTR F508del cor) | cAMP nonselect inactive | MC4R cAMP antag inactive
CN1[C@@H]2c3ccc(-c4ccccc4)c(=O)n3C[C@H]1[C@H](CO)[C@H]2C(=O)NCC1CC1	none (no result: SMARCA2 act, MC4R antag cAMP, MC4R barr agon)
C[C@H](CO)N1C[C@H](C)[C@@H](CN(C)S(=O)(=O)c2cn(C)cn2)Oc2ccc(NC(=O)CCC(F)(F)F)cc2C1=O	none (no result: SMARCA2 act, MC4R antag cAMP, MC4R barr agon)
C[C@H](O)C#Cc1ccc2c(c1)O[C@@H](CN(C)C(=O)Nc1ccccc1)[C@H](C)CN([C@H](C)CO)S2(=O)=O	none (no result: SMARCA2 act, MC4R antag cAMP, MC4R barr agon)
C[C@H]1CN([C@@H](C)CO)C(=O)c2cc(C#Cc3ccncc3)cnc2O[C@@H]1CN(C)Cc1ccncc1	none (no result: SMARCA2 act, MC4R antag cAMP, MC4R barr agon)

Screening data (PubChem)
